Screening results deposited in PubChem BioAssay by several laboratories.
Hits are enriched below; roughly 1.7% of the tested compounds scored in any of these assays.
ZTA DNA inh: counter-screen for EBNA-1 inhibitors: inhibitors of Epstein-Barr virus ZTA | inhibition, % at 11 µM | 0.15% of 320,000 active | ZTA-DNA binding, fluorescence polarization | AID 2234 | P03206; in the data active = inhibition above about 33%
Target sequence (P03206 whole entry, looked up): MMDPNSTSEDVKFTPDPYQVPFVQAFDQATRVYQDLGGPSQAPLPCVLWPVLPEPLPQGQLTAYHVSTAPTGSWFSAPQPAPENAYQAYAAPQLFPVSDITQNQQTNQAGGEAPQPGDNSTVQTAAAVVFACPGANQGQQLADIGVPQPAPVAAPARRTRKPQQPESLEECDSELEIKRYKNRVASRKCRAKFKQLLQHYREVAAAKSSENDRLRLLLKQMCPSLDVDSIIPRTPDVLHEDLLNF
NS3 helicase inh: blocks Hepatitis C virus NS3 helicase unwinding | NS3 helicase DNA unwinding, Cy5 molecular beacon fluorescence | inhibition, % at 10.9 µM | 0.56% of 290,000 active;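 active = inhibition above the mean of all tested compounds plus 3 SD, set per campaign, cut at about 35% in these data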;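 also: 0% = DMSO wells and 100% = thioflavine S control wells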
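Test system: hepatitis C virus NS3 helicase domain fragment enzyme. Also added: annealed dual-labelled DNA beacon duplex, ATP-started. Timing: 60 min unwinding reaction at 25 °C after ATP addition. Technique: Cy5 fluorescence. Measure: % inhibition of unwinding.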
MEX-5 binding: C. elegans MEX-5 TCR-2 RNA binding activity | Q9XUB2 | MEX-5/FITC-TCR2 RNA binding, fluorescence polarization; hits give low values | activity score (negative = inhibition of binding), % at 10 µM | 0.38% of 300,000 active | AID 1832;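 active = inhibition past about -25% in most replicates, and total fluorescence under double the plate's negative control median, limit read from the data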;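 also: 0% = DMSO and -100% = 5 µM competing unlabeled TCR2 RNA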
HCV core dimer: blocks dimerization of HCV core protein; TR-FRET GST/Flag-core106 dimerization, 1536-well; inhibition, % at 5 µM; 0.33% of 300,000 active; AID 1899;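 active = inhibition above the mean of all tested compounds plus 3 SD, set per screening campaign, cut at about 45% in these data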
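Material: GST/Flag-tagged HCV core106 proteins. Incubation: 4 h, 22.5 °C incubation. Read-out basis: inhibition (%) from 671 over 617 nm ratio. Measured by: TR-FRET, excitation 340 nm, emission 617 and 671 nm.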
EBNA-1 inhibitor: blocks EBNA-1 binding to DNA. AID 1950. EBNA-1 DNA binding, fluorescence polarization. inhibition, % at 14.8 µM. 0.34% of 300,000 active; in the data active = inhibition above about 28%
EBV gp42 block: EBV gp42 inhibition | Q1HVG2 | Fluorescence polarization binding assay, mP read-out | inhibition, % (tested at 21.74 µM) | 0.42% of 220,000 active | AID 1085; in the data active = inhibition above about 50%
Target sequence (Q1HVG2 whole entry, looked up): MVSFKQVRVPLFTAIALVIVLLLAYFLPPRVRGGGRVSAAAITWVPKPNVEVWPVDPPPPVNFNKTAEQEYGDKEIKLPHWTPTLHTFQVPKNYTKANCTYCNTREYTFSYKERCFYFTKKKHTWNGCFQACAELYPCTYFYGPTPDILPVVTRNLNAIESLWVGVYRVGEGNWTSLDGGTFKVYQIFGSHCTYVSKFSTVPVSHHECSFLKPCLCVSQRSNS
The depositor's hits bear a star.

For Cc1cccc(-c2nnc(SCC(=O)N3CCOCC3)o2)c1 the results were ZTA DNA inh 12, NS3 helicase inh 3, MEX-5 binding -1, HCV core dimer 5 and EBNA-1 inhibitor 8.
Cc1ccc(C2C(C(=O)c3cccs3)=C(O)C(=O)N2c2nnc(C)s2)cc1 (stereo unspecified) was read as ZTA DNA inh 6, NS3 helicase inh 6, MEX-5 binding -67*, HCV core dimer 10, EBNA-1 inhibitor 9 and EBV gp42 block 123*.
Screening Cc1cccn2c(=O)c3cc(S(=O)(=O)c4ccccc4)c(=N)n(CC4CCCO4)c3nc12 (stereo unspecified) returned ZTA DNA inh 21, NS3 helicase inh 8, MEX-5 binding -39*, HCV core dimer 1, EBNA-1 inhibitor 8 and EBV gp42 block -1.
CCOC(=O)/C=c1\s/c(=C\c2ccc3cc(OC)ccc3c2)c(=O)n1CC(=O)NCC1CCCO1 (stereo unspecified) was read as ZTA DNA inh 8, NS3 helicase inh 10, MEX-5 binding -47*, HCV core dimer 8, EBNA-1 inhibitor -3 and EBV gp42 block -45.
Screening Cc1ccc(-c2csc(N3N=C(c4ccccc4)/C(=C\c4ccc(N(C)C)cc4)C3=O)n2)cc1 returned ZTA DNA inh -2, NS3 helicase inh 33, MEX-5 binding 0, HCV core dimer 46*, EBNA-1 inhibitor 15 and EBV gp42 block 4.
For CC(C)=CC(=O)OCc1csc(CC(=O)Nc2ccccc2C)n1 the results were ZTA DNA inh -3, NS3 helicase inh 1, MEX-5 binding 2, HCV core dimer 7 and EBNA-1 inhibitor 2.
For NC(=NCCc1ccccc1)NC(=O)c1cc(Cl)ccc1O the results were ZTA DNA inh 2, MEX-5 binding -1, HCV core dimer 2 and EBNA-1 inhibitor -4.
Screening Nc1nc(OCC2CCCCC2)c2[nH]cnc2n1 returned ZTA DNA inh -6, NS3 helicase inh -6, MEX-5 binding 0, HCV core dimer -7 and EBNA-1 inhibitor -9.
`O=C(/C=C/c1ccc(Br)o1)OCc1nc2ccsc2c(=O)[nH]1` gave ZTA DNA inh -4, MEX-5 binding 1, HCV core dimer 75* and EBNA-1 inhibitor 2.
`Cc1ccc(-c2csc(NC(=O)c3ccno3)n2)cc1` gave ZTA DNA inh -7, NS3 helicase inh 7, MEX-5 binding 2, HCV core dimer 62*, EBNA-1 inhibitor -4 and EBV gp42 block -3.
Screening O=C(NN1C(=O)/C(=C/C=C/c2ccco2)SC1=S)c1ccccc1O returned ZTA DNA inh 49*, NS3 helicase inh 34, MEX-5 binding -15, HCV core dimer 70*, EBNA-1 inhibitor 37* and EBV gp42 block -12.
For CC(=O)Nc1nonc1NC(C)=O the results were ZTA DNA inh 4, NS3 helicase inh -4, MEX-5 binding 2, HCV core dimer -4, EBNA-1 inhibitor -15 and EBV gp42 block -3.
COc1cc(OC)c(NC(=O)c2ccc3c(SCC(=O)O)c4c(nc3c2)CCCC4)cc1Cl was read as ZTA DNA inh 4, NS3 helicase inh 30, MEX-5 binding -9, HCV core dimer 47*, EBNA-1 inhibitor 4 and EBV gp42 block 8.
For NS(=O)(=O)c1ccc(NC(=S)NNC(=O)CCC(=O)Nc2ccccc2Cl)cc1 the results were ZTA DNA inh 2, NS3 helicase inh -6, MEX-5 binding -31*, HCV core dimer -2 and EBNA-1 inhibitor 1.
`CNc1nc(-c2c[nH]c3ccccc23)cs1` gave ZTA DNA inh 31, NS3 helicase inh -11, MEX-5 binding 2, HCV core dimer -19, EBNA-1 inhibitor 9 and EBV gp42 block -17.
`O=C(CSc1nnc(SCc2ccccc2)s1)N/N=C/C=C\c1ccco1` gave ZTA DNA inh -8, NS3 helicase inh 21, MEX-5 binding 0, HCV core dimer 40, EBNA-1 inhibitor 6 and EBV gp42 block 53*.
For CCc1ccc(/C=C/C(=O)c2cc(Br)ccc(=O)c2O)cc1 the results were ZTA DNA inh 21, NS3 helicase inh 16, MEX-5 binding -5, HCV core dimer 19, EBNA-1 inhibitor -9 and EBV gp42 block -9.
`Cc1ccc(OCC(=O)N/N=C/C=C/c2ccco2)cc1` gave ZTA DNA inh -8, NS3 helicase inh 13, MEX-5 binding -2, HCV core dimer 67*, EBNA-1 inhibitor -9 and EBV gp42 block -18.
Screening COc1ccccc1NS(=O)(=O)c1ccc(C(=O)NCCCN2CCCC2=O)cc1 returned ZTA DNA inh -11.
`S=c1[nH]ncn2c1cc1oc3ccccc3c12` gave ZTA DNA inh 13, NS3 helicase inh -2, HCV core dimer 64*, EBNA-1 inhibitor 17 and EBV gp42 block -7.
CCOC(=O)c1cc2c(=O)n3ccccc3nc2n(CCOC)c1=NC(=O)c1ccncc1 was read as ZTA DNA inh -32, NS3 helicase inh 24, MEX-5 binding -1, HCV core dimer -6, EBNA-1 inhibitor -1 and EBV gp42 block -5.
For O=C(Nc1nnc(SCc2ccccn2)s1)C1CC(=O)N(c2ccc(F)cc2)C1 (stereo unspecified) the results were ZTA DNA inh 3, NS3 helicase inh 27, MEX-5 binding 2, HCV core dimer 55* and EBNA-1 inhibitor 3.
For Cc1ccccc1NC1=C/C(=N\S(=O)(=O)c2ccc(C(=O)O)cc2)c2ccccc2C1=O the results were ZTA DNA inh 57*, NS3 helicase inh 7, MEX-5 binding 0, HCV core dimer 21 and EBNA-1 inhibitor -9.
COC(=O)c1cc(-c2ccc(C)o2)nc2ccccc12 was read as ZTA DNA inh 14, NS3 helicase inh 3, MEX-5 binding -8, HCV core dimer 14, EBNA-1 inhibitor 11 and EBV gp42 block -8.
Screening CC(C)NC(=S)NCc1cccs1 returned ZTA DNA inh 8, NS3 helicase inh -7, MEX-5 binding 1, HCV core dimer 1, EBNA-1 inhibitor 7 and EBV gp42 block -3.
Screening CC(C(=O)NCCN1C(=O)S/C(=C\c2cccnc2)C1=O)N1C(=O)c2ccccc2C1=O (stereo unspecified) returned ZTA DNA inh -2, NS3 helicase inh -12, MEX-5 binding -1, HCV core dimer -15, EBNA-1 inhibitor -1 and EBV gp42 block -15.
For CCN(CC(=O)NCc1ccc(F)cc1)CC(=O)Nc1cc(S(=O)(=O)N(C)C)ccc1C the results were ZTA DNA inh -8.
COc1cc(C2C=C(c3cccs3)Nc3ncnn32)cc(OC)c1OC (stereo unspecified) was read as NS3 helicase inh -4 and EBV gp42 block 105*.
O=C(CSC(=S)N1CCCC1)Nc1ncc(Cl)cc1Cl was read as ZTA DNA inh -7, MEX-5 binding -2, HCV core dimer -1 and EBNA-1 inhibitor -11.
Screening O=C(COC(=O)CC1CCCC1)Nc1ccccc1[N+](=O)[O-] returned ZTA DNA inh -4.
